Assay results taken from ChEMBL document CHEMBL4665656, “Toxicity, bioactivity, release of HS in vivo and pharmaco-kinetics of HS-donors with thiophosphamide structure” (Eur J Med Chem, 2019).
Activity calls are given as the source filed them. The rule behind the calls is not given here.

Legend:
[1] = Solubility of compound in water; type: physicochemical; conditions: buffer
[2] = Kinetic Solubility of compound; type: physicochemical
[3] = Induction of H2S generation assessed as Cmax Induction of H2S generation assessed as Cmax at 150 uM incubated at 37 degC and pH 7.4 by fluorescence spectrophotometry; type: functional
In short: (§1)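 Donor at 150 µM final, mixed with 200 µM sulfonyl-azide fluorescent probe in buffer/acetonitrile (1:9) at set pH. Cuvette held in a water bath at 22 °C or 37 °C, with fluorescence read three times at intervals. H2S was quantified from a Na2S standard curve (0–200 µM, probe 200 µM).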

[4] = Induction of H2S generation assessed as Cmax Induction of H2S generation assessed as Cmax at 150 uM incubated at 37 degC and pH 8 by fluorescence spectrophotometry; type: functional; in short: as §1
[5] = Induction of H2S generation assessed as Cmax at 150 uM incubated at 37 degC and pH 5 by fluorescence spectrophotometry; type: functional; in short: as §1
[6] = Induction of H2S generation assessed as Cmax at 150 uM incubated at 37 degC and pH 1.2 by fluorescence spectrophotometry; type: functional; in short: as §1
[7] = Induction of H2S generation assessed as Cmax at 150 uM incubated at 22 degC and pH 7.4 by fluorescence spectrophotometry; type: functional; in short: as §1
[8] = Induction of H2S generation assessed as Cmax at 150 uM incubated at 22 degC and pH 8 by fluorescence spectrophotometry; type: functional; in short: as §1
[9] = Induction of H2S generation assessed as Cmax at 150 uM incubated at 22 degC and pH 1.2 by fluorescence spectrophotometry; type: functional; in short: as §1
[10] = test system: HeLa; experiment: Cytotoxicity in human HeLa cells assessed as growth inhibition incubated for 24 hrs by MTT assay; type: functional, cell-based
In short: (§2)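 Cells were grown in RPMI 1640 with 10% FBS at 37 °C and 10% CO2, seeded at 6×10^3 cells/well. Exposure was 24 h, with viability by MTT, in triplicate cultures. IC50 was reported as mean ± SD.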

[11] = test system: A549; experiment: Cytotoxicity in human A549 cells assessed as growth inhibition incubated for 24 hrs by MTT assay; type: functional, cell-based; conditions: A549, 24 h; in short: as §2
[12] = test system: HepG2; experiment: Cytotoxicity in human HePG2 cells assessed as growth inhibition incubated for 24 hrs by MTT assay; type: functional, cell-based; conditions: HepG2, 24 h; in short: as §2
[13] = test system: MCF7; experiment: Cytotoxicity in human MCF-7 cells assessed as growth inhibition incubated for 24 hrs by MTT assay; type: functional, cell-based; conditions: MCF7, 24 h; in short: as §2
[14] = test system: HT-29; experiment: Cytotoxicity in human HT-29 cells assessed as growth inhibition incubated for 24 hrs by MTT assay; type: functional, cell-based; conditions: HT-29, 24 h; in short: as §2
[15] = test system: WI-38; experiment: Cytotoxicity in human W138 cells assessed as growth inhibition incubated for 24 hrs by MTT assay; type: cell-based; conditions: WI-38, 24 h; in short: as §2
[16] = test system: RAW264.7; experiment: Anti-inflammatory activity in mouse RAW264.7 cells assessed as inhibition of LPS-induced IL-10 production at 20 uM preincubated for 4 hr followed by LPS addition and measured after 24 hrs; type: functional, cell-based
In short: (§3)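 RAW264.7 cells given LPS 1 µg/mL with compound for 24 h, then lysed in RIPA and centrifuged. Protein was set to 0.1 mg/mL by BCA and mouse cytokine levels measured by sandwich ELISA kit. Four parallel groups, mean ± SD.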

[17] = test system: RAW264.7; experiment: Anti-inflammatory activity in mouse RAW264.7 cells assessed as inhibition of LPS-induced TNFalpha production at 20 uM preincubated for 4 hr followed by LPS addition and measured after 24 hrs relative to control; type: functional, cell-based; in short: as §3
[18] = Cytotoxicity against mouse RAW264.7 cells assessed as cell viability at 20 to 100 microM after 24 hrs by MTT assay; type: cell-based; conditions: dose 20-100 µM, read-out: Activity
In short: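 RAW264.7 macrophages in high-glucose DMEM with 10% heat-inactivated FBS, 37 °C, 5% CO2. LPS 1 µg/mL with or without compound (20 and 100 µM) for 24 h. Then MTT 4 h, formazan dissolved in DMSO, A570, expressed as % of control.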

[19] = test system: RAW264.7; experiment: Anti-inflammatory activity in mouse RAW264.7 cells assessed as inhibition of LPS-induced NO production preincubated for 4 hr followed by LPS addition and measured after 24 hrs relative to control; type: functional, cell-based; conditions: dose 100.0 µM, time 28.0 hrs
In short: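 RAW264.7 cells exposed to LPS 1 µg/mL with compound (20 and 100 µM) for 24 h. Nitrite in medium measured by Griess reagent, […], against a sodium nitrite standard curve (0–100 µM). Four parallel groups, mean ± SD.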

[20] = Cytotoxicity against rat H9C2 cells assessed as cell viability at 100 uM measured after 24 hrs by MTT assay; type: cell-based; conditions: read-out: Activity
[21] = Induction of H2S generation assessed as half life at 150 uM incubated at 22 degC and pH 1.2 by fluorescence spectrophotometry; type: functional; in short: as §1
[22] = Induction of H2S generation assessed as half life at 150 uM incubated at 22 degC and pH 5 by fluorescence spectrophotometry; type: functional; in short: as §1
[23] = Induction of H2S generation assessed as half life at 150 uM incubated at 22 degC and pH 7.4 by fluorescence spectrophotometry; type: functional; in short: as §1
[24] = Induction of H2S generation assessed as half life at 150 uM incubated at 22 degC and pH 8 by fluorescence spectrophotometry; type: functional; in short: as §1
[25] = Induction of H2S generation assessed as half life at 150 uM incubated at 37 degC and pH 1.2 by fluorescence spectrophotometry; type: functional; in short: as §1
[26] = Induction of H2S generation assessed as half life at 150 uM incubated at 37 degC and pH 5 by fluorescence spectrophotometry; type: functional; in short: as §1
[27] = Induction of H2S generation assessed as half life at 150 uM incubated at 37 degC and pH 7.4 by fluorescence spectrophotometry; type: functional; in short: as §1
[28] = Induction of H2S generation assessed as half life at 150 uM incubated at 37 degC and pH 8 by fluorescence spectrophotometry; type: functional; in short: as §1

## O=C([O-])CNP([O-])(=S)c1ccccc1.[Li+].[Li+] (stereo not drawn)
[1]
  solubility: Soluble
[2]
  Kinetic_solubility: Soluble
[3]
  Cmax: 102 µM
[4]
  Cmax: 101 µM
[5]
  Cmax: 103 µM
[6]
  Cmax: 103 µM
[7]
  Cmax: 99.5 µM
[8]
  Cmax: 99.4 µM
[9]
  Cmax: 101 µM
[10]
  IC50: 913 µM
[11]
  IC50: 378 µM
[12]
  IC50: 771 µM
[13]
  IC50: 876 µM
[14]
  IC50: 912 µM
[15]
  IC50: 508 µM
[16]
  Activity: Active
[17]
  Activity: Active
[18]
  viability at 24 h: 70%
[19]
  Activity: Dose-dependent effect
[20]
  viability at 24 h, 100 µM: > 90%
[21]
  T1/2: 2.94 min
[22]
  T1/2: 3.19 min
[23]
  T1/2: 4.93 min
[24]
  T1/2: 6.44 min
[25]
  T1/2: 2.17 min
[26]
  T1/2: 2.41 min
[27]
  T1/2: 3.66 min
[28]
  T1/2: 5.57 min
